Data published in ChEMBL document CHEMBL4229390, “Structure-guided evolution of a 2-phenyl-4-carboxyquinoline chemotype into PPARα selective agonists: New leads for oculovascular conditions” (Bioorg Med Chem Lett, 2018).
Calls of active or inactive are those of the source. No cut-off for these calls is given here.

Tests used:
[1] = target: T1, Peroxisome proliferator-activated receptor alpha (Homo sapiens, UniProt Q07869); assay: Agonist activity at PPARalpha (unknown origin) expressed in reporter combo cells after 36 hrs by dual luciferase reporter gene assay; type: cell-based
T1 sequence (Q07869 whole entry): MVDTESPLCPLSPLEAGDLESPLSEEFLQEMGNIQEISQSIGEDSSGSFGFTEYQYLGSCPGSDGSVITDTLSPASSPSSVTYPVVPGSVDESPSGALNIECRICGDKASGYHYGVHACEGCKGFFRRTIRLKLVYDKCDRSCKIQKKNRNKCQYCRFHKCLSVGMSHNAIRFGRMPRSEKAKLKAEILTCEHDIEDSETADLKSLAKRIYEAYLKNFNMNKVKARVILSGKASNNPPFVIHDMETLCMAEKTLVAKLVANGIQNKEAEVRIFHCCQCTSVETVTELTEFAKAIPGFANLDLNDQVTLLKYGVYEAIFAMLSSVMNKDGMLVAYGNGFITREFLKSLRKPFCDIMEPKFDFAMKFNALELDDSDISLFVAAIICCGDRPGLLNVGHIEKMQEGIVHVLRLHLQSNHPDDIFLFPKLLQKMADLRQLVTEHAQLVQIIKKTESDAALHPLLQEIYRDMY
How it was run: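 Human PPARα luciferase reporter cell line. Luciferase activity was read indirectly as oxyluciferin production. EC50 came from a 10-point dose-response, dosed in triplicate in a single experiment. In the initial screen, agonism was expressed as fold-induction over the DMSO control (n = 3) at 5 and 50 μM.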

[2] = target: T2, Peroxisome proliferator-activated receptor alpha (Homo sapiens) (UniProt Q07869); assay: Agonist activity at human PPARalpha at 10 uM after 22 to 24 hrs by luciferase reporter gene assay
T2 sequence (whole entry): T1 sequence (Q07869 whole entry)
How it was run: (§1)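 hPPARα luciferase reporter cells; read-out via oxyluciferin production. […] Fold-induction over DMSO control ± S.E. (n = 3), single experiment.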

[3] = target: T2, Peroxisome proliferator-activated receptor alpha (Homo sapiens); assay: Agonist activity at human PPARalpha at 5 uM after 22 to 24 hrs by luciferase reporter gene assay; how it was run: as §1
[4] = target: T3, Peroxisome proliferator-activated receptor delta (Homo sapiens, UniProt Q03181); assay: Agonist activity at human PPARdelta after 22 to 24 hrs by luciferase reporter gene assay
T3 sequence (Q03181 whole entry): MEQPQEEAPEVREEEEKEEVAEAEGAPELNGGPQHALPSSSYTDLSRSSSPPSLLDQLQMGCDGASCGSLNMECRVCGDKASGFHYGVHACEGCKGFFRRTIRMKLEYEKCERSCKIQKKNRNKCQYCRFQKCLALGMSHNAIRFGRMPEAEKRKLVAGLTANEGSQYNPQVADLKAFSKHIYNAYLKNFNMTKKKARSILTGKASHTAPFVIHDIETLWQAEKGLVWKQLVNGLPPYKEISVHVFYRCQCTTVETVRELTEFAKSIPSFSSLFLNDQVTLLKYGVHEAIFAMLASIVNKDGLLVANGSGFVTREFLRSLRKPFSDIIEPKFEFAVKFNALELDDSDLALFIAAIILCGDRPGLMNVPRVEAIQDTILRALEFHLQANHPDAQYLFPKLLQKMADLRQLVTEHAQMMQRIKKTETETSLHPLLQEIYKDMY

[5] = target: T1, Peroxisome proliferator-activated receptor alpha; assay: Agonist activity at human PPARalpha after 22 to 24 hrs by luciferase reporter gene assay
How it was run: (§2)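 Human PPAR luciferase reporter cell lines; luciferase read-out through oxyluciferin production. 10-point dose-response in triplicate, single experiment, giving EC50.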

[6] = target: T2, Peroxisome proliferator-activated receptor alpha (Homo sapiens); assay: Agonist activity at human PPARalpha after 22 to 24 hrs by luciferase reporter gene assay relative to GW590735; how it was run: as §2
[7] = target: T4, Peroxisome proliferator-activated receptor gamma (Homo sapiens, UniProt P37231); assay: Agonist activity at human PPARgamma after 22 to 24 hrs by luciferase reporter gene assay; how it was run: as §2
T4 sequence (P37231 whole entry): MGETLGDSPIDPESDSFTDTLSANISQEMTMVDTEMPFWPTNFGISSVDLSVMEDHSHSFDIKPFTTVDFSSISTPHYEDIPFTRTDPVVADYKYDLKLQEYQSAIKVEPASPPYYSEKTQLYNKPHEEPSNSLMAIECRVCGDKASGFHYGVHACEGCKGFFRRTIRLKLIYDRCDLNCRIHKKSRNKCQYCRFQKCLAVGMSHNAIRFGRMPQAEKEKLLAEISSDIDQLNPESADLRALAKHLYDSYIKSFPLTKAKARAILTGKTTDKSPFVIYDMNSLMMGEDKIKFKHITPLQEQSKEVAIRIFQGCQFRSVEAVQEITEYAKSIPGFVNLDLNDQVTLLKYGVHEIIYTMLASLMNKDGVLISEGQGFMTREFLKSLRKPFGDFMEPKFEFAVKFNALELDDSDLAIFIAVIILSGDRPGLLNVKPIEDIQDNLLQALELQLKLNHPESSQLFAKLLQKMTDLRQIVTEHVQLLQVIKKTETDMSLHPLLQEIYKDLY

[8] = target: T5, Peroxisome proliferator-activated receptor alpha (Mus musculus) (UniProt P23204); assay: Agonist activity at PPARalpha in C57BL/6N mouse assessed as upregulation of Acadm gene expression at 10 to 100 uM after 24 hrs by RT-PCR method
T5 sequence (whole entry): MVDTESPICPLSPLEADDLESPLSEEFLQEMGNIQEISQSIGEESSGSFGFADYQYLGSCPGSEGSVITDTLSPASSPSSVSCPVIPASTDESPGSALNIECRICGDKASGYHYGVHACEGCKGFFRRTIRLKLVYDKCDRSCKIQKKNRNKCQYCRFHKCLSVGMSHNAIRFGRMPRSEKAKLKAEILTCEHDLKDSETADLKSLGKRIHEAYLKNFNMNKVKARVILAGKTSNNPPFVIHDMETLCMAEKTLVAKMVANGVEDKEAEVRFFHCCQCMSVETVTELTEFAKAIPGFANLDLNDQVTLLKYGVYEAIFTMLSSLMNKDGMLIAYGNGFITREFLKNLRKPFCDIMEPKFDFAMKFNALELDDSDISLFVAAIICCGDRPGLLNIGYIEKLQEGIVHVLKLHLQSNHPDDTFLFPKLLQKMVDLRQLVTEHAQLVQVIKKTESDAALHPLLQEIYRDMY
How it was run: (§3)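 Mouse 661W cells treated for 24 h; target mRNA quantified by RT-PCR (n = 6). Reported as mean ± S.D.; group differences tested with Student's t-test.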

[9] = target: T5, Peroxisome proliferator-activated receptor alpha (Mus musculus); assay: Agonist activity at PPARalpha in C57BL/6N mouse assessed as upregulation of PPARalpha protein expression after 24 hrs by Western blot method
How it was run: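 Mouse 661W cells exposed for 24 h. PPARα protein detected by Western blot and quantified by densitometry. Experiments performed three times in triplicate; mean ± S.D.; Student's t-test.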

[10] = target: T5, Peroxisome proliferator-activated receptor alpha (Mus musculus); assay: Agonist activity at PPARalpha in C57BL/6N mouse assessed as upregulation of Cpt1a gene expression at 10 to 100 uM after 24 hrs by RT-PCR method; how it was run: as §3
[11] = target: T5, Peroxisome proliferator-activated receptor alpha (Mus musculus); assay: Agonist activity at PPARalpha in C57BL/6N mouse assessed as upregulation of Fabp3 gene expression at 10 to 100 uM after 24 hrs by RT-PCR method; how it was run: as §3
[12] = organism: Homo sapiens; assay: Antimigratory activity in HRCEC after 10 to 24 hrs by wound healing assay; type: functional
How it was run: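 Wound healing (scratch) assay in human retinal capillary endothelial cells, closure assessed at 10 h and 24 h incubation. Performed three times in triplicate; mean ± S.D.; Student's t-test.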

[13] = target: T5, Peroxisome proliferator-activated receptor alpha (Mus musculus); assay: Agonist activity at PPARalpha in C57BL/6N mouse assessed as upregulation of Slc25a20 gene expression at 10 to 100 uM after 24 hrs by RT-PCR method; how it was run: as §3

Structure (SMILES) | Activity [2] | Activity [3] | EC50 [4] [µM] | EC50 [7] [µM] | other results
Cc1c(Cl)ccc2c(C(=O)O)cc(-c3ccccc3)nc12 | – | – | – | – | EC50 [1]: 25 to 50 µM
CC(C)(Oc1cccc(NCc2ccc(OCc3ccccc3)cc2)c1)C(=O)O | Active | inactive | – | – | –
COc1ccc(COc2ccc(CNc3cccc(OC(C)(C)C(=O)O)c3)c(OCc3ccc(OC)cc3)c2)cc1 | – | – | 8.9 | 5.6 | EC50 [5]: 2.1 µM; fold change (FC) [6]: 1.4
COc1ccc(COc2ccc(CNc3cccc(C(=O)O)c3)cc2)cc1 | – | – | > 100 | > 100 | Activity [8]: Active; Activity [9]: Dose-dependent effect; Activity [10]: Active; Activity [11]: Active; Activity [12]: Dose-dependent effect; Activity [13]: Active
COc1ccc(COc2ccc(CNc3cccc(C(=O)O)c3)c(OCc3ccc(OC)cc3)c2)cc1 | – | – | > 100 | > 100 | EC50 [5]: 5.1 µM; fold change (FC) [6]: 1.1
CC(C)(Oc1cccc(NCc2ccc(OCc3ccc(Cl)cc3)cc2)c1)C(=O)O | Active | inactive | – | – | –
O=C(O)c1cccc(NCc2ccc(OCc3ccc(Cl)cc3Cl)cc2)c1 | – | Active | – | – | –
COc1ccc(COc2ccc(CNc3cccc(OC(C)(C)C(=O)O)c3)cc2)cc1 | Active | inactive | 38.6 | 18.3 | –
O=C(O)c1cccc(NCc2ccc(OCc3ccc([N+](=O)[O-])cc3)cc2)c1 | – | Active | – | – | –
O=C(O)c1cccc(NCc2ccc(OCc3ccccc3)cc2)c1 | Active | Active | – | – | –
CC(C)(Oc1cccc(NCc2ccc(OCc3cc(F)cc(F)c3)cc2)c1)C(=O)O | Active | inactive | – | – | –
O=C(O)c1cccc(NCc2ccc(OCc3ccc(Cl)cc3)cc2)c1 | Active | Active | – | – | –
O=C(O)c1cccc(NCc2ccc(OCc3cc(F)cc(F)c3)cc2)c1 | Active | Active | – | – | –
